ChEMBL document CHEMBL1121570, “3-(4-Piperidinylalkyl)indoles, selective inhibitors of neuronal 5-hydroxytryptamine uptake” (J Med Chem, 1980)
The source made the active and inactive calls. The calls are words filed in the database; no cut-off is given here.

Assays:
[1] = system: Rattus norvegicus; assay: Antagonism of tetrabenazine ptosis in rat after oral administration; format: functional
Summary of the method: (§1)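 Rats dosed orally 0.5 h before tetrabenazine (10 mg/kg, sc). Ptosis scored present or absent 1 h later. ED50 taken as the dose preventing ptosis in 50% of animals.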

[2] = system: Mus musculus; assay: Compound was tested for potentiation of 5-HTP in mouse after subcutaneous administration; format: functional; conditions: sc
Summary of the method: (§2)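 Mice in groups of eight received L-5-HTP 100 mg/kg ip in 0.9% NaCl. Drug was given sc 30 min after 5-HTP. Tremor was rated at 75 min (0 none, 1 moderate, 2 severe). ED50 is the dose giving a mean score of 1, derived from the group global scores.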

[3] = biological target: Sodium-dependent dopamine transporter (Rattus norvegicus, UniProt P23977); assay: Inhibition of uptake of dopamine (DA) rat brain striatum; format: functional, tissue-based
Sequence of Sodium-dependent dopamine transporter (P23977 whole entry): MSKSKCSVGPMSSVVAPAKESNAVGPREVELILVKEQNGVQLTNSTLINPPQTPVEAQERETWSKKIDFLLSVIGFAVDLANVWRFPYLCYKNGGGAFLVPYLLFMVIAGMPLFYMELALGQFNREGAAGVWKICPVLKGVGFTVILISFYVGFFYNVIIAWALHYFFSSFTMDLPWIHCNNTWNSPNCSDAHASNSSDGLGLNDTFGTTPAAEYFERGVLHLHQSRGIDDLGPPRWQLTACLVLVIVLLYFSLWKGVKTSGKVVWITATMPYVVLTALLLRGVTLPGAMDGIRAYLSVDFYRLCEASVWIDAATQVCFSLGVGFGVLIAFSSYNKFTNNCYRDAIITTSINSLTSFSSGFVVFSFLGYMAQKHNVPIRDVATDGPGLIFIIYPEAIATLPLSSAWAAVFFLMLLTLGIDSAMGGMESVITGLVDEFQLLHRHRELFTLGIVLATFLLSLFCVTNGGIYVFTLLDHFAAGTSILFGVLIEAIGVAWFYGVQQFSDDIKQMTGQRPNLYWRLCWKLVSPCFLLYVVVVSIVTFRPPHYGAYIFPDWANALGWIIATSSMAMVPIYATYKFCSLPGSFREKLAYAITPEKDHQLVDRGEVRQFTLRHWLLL
Summary of the method: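 Brain synaptosomes from immature female rats (19-21 days) were incubated 5 min at 37 °C with labelled amine at 10⁻⁷ M. Four to six drug concentrations were run in duplicate. IC50 is the concentration inhibiting uptake by 50%.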

[4] = system: Mus musculus; assay: Potentiation of 5-HTP in mouse after subcutaneous administration.; format: functional, organism-based; summary of the method: as §2
[5] = biological target: Sodium-dependent serotonin transporter (Rattus norvegicus, UniProt P31652); assay: Inhibition of uptake of 5-HT in rat brain cortex; format: functional, tissue-based
Sequence of Sodium-dependent serotonin transporter (Rattus norvegicus, UniProt P31652) (P31652 whole entry): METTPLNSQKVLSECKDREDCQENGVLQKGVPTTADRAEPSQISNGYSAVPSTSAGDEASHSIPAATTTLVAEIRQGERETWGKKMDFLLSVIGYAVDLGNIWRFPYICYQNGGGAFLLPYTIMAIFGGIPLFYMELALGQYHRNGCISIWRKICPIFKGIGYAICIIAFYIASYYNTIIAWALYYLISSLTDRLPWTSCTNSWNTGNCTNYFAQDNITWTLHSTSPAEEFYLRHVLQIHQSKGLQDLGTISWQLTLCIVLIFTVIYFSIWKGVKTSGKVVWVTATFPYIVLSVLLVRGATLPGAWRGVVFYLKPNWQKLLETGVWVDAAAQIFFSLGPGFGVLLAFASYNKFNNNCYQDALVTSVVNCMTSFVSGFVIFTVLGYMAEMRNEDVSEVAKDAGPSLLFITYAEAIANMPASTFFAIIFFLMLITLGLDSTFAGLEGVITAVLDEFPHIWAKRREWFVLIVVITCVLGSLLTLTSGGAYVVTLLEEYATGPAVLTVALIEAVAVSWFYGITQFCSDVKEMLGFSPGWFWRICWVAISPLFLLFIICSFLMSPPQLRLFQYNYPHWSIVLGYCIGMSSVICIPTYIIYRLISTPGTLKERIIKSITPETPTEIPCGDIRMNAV

[6] = biological target: Norepinephrine transporter (Rattus norvegicus, UniProt Q9WTR4); assay: Inhibition of uptake of noradrenaline in rat brain hypothalamus; format: functional, tissue-based
Sequence of Norepinephrine transporter (Q9WTR4 whole entry): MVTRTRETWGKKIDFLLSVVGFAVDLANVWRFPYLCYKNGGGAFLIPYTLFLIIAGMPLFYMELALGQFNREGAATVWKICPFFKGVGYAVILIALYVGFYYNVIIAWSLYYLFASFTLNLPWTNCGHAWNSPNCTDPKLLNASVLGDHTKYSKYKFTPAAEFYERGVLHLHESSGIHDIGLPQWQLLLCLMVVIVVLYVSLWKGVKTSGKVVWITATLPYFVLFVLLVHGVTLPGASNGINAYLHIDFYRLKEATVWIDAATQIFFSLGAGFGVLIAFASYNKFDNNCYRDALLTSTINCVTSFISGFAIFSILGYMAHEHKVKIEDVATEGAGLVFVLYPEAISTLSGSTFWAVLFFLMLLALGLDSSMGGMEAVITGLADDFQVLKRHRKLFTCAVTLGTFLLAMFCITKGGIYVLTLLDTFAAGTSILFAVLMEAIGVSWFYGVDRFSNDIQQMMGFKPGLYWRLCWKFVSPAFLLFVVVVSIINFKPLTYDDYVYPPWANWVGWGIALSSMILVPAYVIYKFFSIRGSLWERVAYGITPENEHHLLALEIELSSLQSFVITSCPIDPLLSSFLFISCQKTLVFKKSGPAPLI
Summary of the method: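 Brain synaptosomes from immature female rats (19-21 days) were incubated 5 min at 37 °C with labelled amine at 10⁻⁷ M. Four to six drug concentrations were run in duplicate.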

[7] = biological target: Sodium-dependent serotonin transporter (Homo sapiens, UniProt P31645); format: functional, organism-based
Sequence of Sodium-dependent serotonin transporter (Homo sapiens, UniProt P31645) (P31645 whole entry): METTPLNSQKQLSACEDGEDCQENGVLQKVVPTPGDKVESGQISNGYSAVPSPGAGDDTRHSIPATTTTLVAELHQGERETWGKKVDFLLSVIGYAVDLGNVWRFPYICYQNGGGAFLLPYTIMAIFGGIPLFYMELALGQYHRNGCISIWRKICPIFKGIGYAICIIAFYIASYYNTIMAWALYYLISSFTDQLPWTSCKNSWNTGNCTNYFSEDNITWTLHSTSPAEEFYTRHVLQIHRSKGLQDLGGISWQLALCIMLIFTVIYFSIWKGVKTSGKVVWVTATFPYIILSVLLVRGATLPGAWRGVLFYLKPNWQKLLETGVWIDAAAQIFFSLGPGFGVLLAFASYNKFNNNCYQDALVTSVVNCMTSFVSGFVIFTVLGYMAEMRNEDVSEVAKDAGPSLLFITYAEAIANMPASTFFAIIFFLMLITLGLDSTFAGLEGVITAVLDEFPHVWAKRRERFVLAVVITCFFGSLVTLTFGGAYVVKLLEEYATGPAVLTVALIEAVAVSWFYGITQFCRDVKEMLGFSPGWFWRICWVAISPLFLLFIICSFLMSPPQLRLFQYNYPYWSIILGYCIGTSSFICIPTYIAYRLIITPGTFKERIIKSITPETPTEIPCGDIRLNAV

[8] = system: Rattus norvegicus; assay: Antagonism of tetrabenazine ptosis in rat after oral administration.; format: functional, organism-based; summary of the method: as §1
[9] = system: Mus musculus; assay: Compound was tested for potentiation of 5-HTP in mouse after subcutaneous administration; Inactive at 25 mg/kg; format: functional, organism-based; set-up: dose 25 mg/kg; summary of the method: as §2
[10] = system: Mus musculus; assay: Compound was tested for potentiation of 5-HTP in mouse after subcutaneous administration; Inactive at the dose 3 mg/kg; format: functional, organism-based; set-up: dose 3 mg/kg; summary of the method: as §2
[11] = system: Rattus norvegicus; assay: Antagonism of tetrabenazine ptosis in rat after oral administration; Inactive at the dose 10 mg/kg; format: functional, organism-based; set-up: dose 10 mg/kg; summary of the method: as §1

SMILES: CN(C)CCCN1c2ccccc2CCc2ccc(Cl)cc21 [CLOMIPRAMINE]
- AD50 [1]: 45 mg/kg
- ED50 [2]: 6.5 mg/kg
- IC50 [3]: 1000 nM

SMILES: O=C(O)/C=C/C(=O)O.c1ccc(-n2cc(CCC3CCNCC3)c3ccccc32)cc1
- AD50 [1]: > 100 mg/kg
- ED50 [4]: inactive
- IC50 [5]: 1000 nM
- IC50 [6]: 400 nM
- IC50 [7]: > 1000 nM
- IC50 [3]: 20000 nM

SMILES: COc1ccc2[nH]cc(CCC3CCNCC3)c2c1
- AD50 [8]: inactive
- ED50 [4]: inactive
- IC50 [5]: 140 nM
- IC50 [6]: 3000 nM
- IC50 [7]: > 1000 nM
- IC50 [3]: 20000 nM

SMILES: c1ccc2c(CCCC3CCNCC3)c[nH]c2c1
- AD50 [1]: 56 mg/kg
- IC50 [5]: 40 nM
- ED50 [2]: 8 mg/kg
- IC50 [6]: 500 nM
- IC50 [7]: 60 nM
- IC50 [3]: 3000 nM

SMILES: Cn1cc(CCC2CCNCC2)c2ccccc21
- ED50 [9]: inactive
- AD50 [8]: inactive
- IC50 [5]: 400 nM
- IC50 [6]: 1300 nM
- IC50 [7]: 400 nM
- IC50 [3]: 30000 nM

SMILES: c1ccc(Cn2cc(CCC3CCNCC3)c3ccccc32)cc1
- AD50 [8]: inactive
- ED50 [4]: inactive
- IC50 [5]: 1900 nM
- IC50 [6]: 5000 nM
- IC50 [7]: > 1000 nM
- IC50 [3]: 300 nM

SMILES: Fc1ccc2[nH]cc(CC3CCNCC3)c2c1
- AD50 [1]: 100 mg/kg
- ED50 [2]: 32 mg/kg
- IC50 [6]: 1000 nM
- IC50 [7]: 170 nM
- IC50 [3]: 7000 nM

SMILES: CN1CCC(CCc2c[nH]c3ccccc23)CC1
- AD50 [8]: inactive
- ED50 [4]: inactive
- IC50 [5]: 450 nM
- IC50 [6]: 40000 nM
- IC50 [7]: > 1000 nM
- IC50 [3]: 6500 nM

SMILES: Clc1ccc2[nH]cc(CCC3CCNCC3)c2c1
- AD50 [8]: inactive
- ED50 [4]: inactive
- IC50 [5]: 130 nM
- IC50 [6]: 650 nM
- IC50 [7]: 220 nM
- IC50 [3]: 1500 nM

SMILES: Brc1ccc2[nH]cc(CC3CCNCC3)c2c1
- AD50 [1]: 10 mg/kg
- IC50 [5]: 700 nM
- ED50 [10]: inactive
- IC50 [6]: 600 nM
- IC50 [7]: 1000 nM
- IC50 [3]: 8000 nM

SMILES: Oc1ccc2c(CCC3CCNCC3)c[nH]c2c1
- AD50 [8]: inactive
- ED50 [4]: inactive
- IC50 [5]: 1500 nM
- IC50 [6]: 600 nM
- IC50 [7]: > 1000 nM
- IC50 [3]: 150 nM

SMILES: Clc1ccc2[nH]cc(CC3CCNCC3)c2c1
- IC50 [5]: 700 nM
- ED50 [10]: inactive
- IC50 [6]: 1800 nM
- AD50 [11]: inactive
- IC50 [7]: > 1000 nM
- IC50 [3]: 12000 nM

SMILES: c1ccc(-c2[nH]c3ccccc3c2CCC2CCNCC2)cc1
- AD50 [8]: inactive
- ED50 [4]: inactive
- IC50 [5]: 2200 nM
- IC50 [6]: 1500 nM
- IC50 [7]: > 1000 nM
- IC50 [3]: 3500 nM

SMILES: Oc1ccc2[nH]cc(CCC3CCNCC3)c2c1
- AD50 [8]: inactive
- ED50 [4]: inactive
- IC50 [5]: 600 nM
- IC50 [6]: 1000 nM
- IC50 [7]: 20 nM
- IC50 [3]: 2700 nM

SMILES: CN1CCC(CCc2cn(C)c3ccccc23)CC1
- AD50 [8]: inactive
- ED50 [4]: inactive
- IC50 [5]: 1700 nM
- IC50 [6]: > 10000 nM
- IC50 [7]: > 1000 nM
- IC50 [3]: > 100000 nM

SMILES: c1ccc2c(CCC3CCNCC3)c[nH]c2c1 [INDALPINE]
- IC50 [5]: 10 nM
- ED50 [2]: 4 mg/kg
- IC50 [6]: 1600 nM
- IC50 [7]: 30 nM
- IC50 [3]: 18000 nM

SMILES: COc1ccc2[nH]cc(CC3CCNCC3)c2c1
- AD50 [8]: inactive
- ED50 [4]: inactive
- IC50 [5]: 1000 nM
- IC50 [6]: 9000 nM
- IC50 [7]: > 1000 nM
- IC50 [3]: > 100000 nM

SMILES: c1ccc2c(CC3CCNCC3)c[nH]c2c1
- AD50 [8]: inactive
- IC50 [5]: 50 nM
- ED50 [2]: 10 mg/kg
- IC50 [6]: 1500 nM
- IC50 [7]: 550 nM
- IC50 [3]: 20000 nM

SMILES: Cc1[nH]c2ccccc2c1CCC1CCNCC1
- AD50 [1]: >100 mg/kg
- ED50 [4]: inactive
- IC50 [5]: 2500 nM
- IC50 [6]: 6500 nM
- IC50 [7]: > 1000 nM
- IC50 [3]: 23000 nM
